In general, apparent Kd refers to a dissociation constant that holds for the conditions of the assay.

This data set concerns MS2 coat protein. As to the kind of experiment: apparent Kd, MS2 coat protein; higher = weaker binding; RNA-MaP array; tryptophan 2.4 mM where present. The gist of the method: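 Designs were transcribed by stalled E. coli RNA polymerase on Illumina sequencing-chip clusters. They were titrated with SNAP-549-labelled MS2 coat protein from 0.7 or 1.5 nM, doubling to 3 µM, without and then with constant ligand. Buffer: 100 mM Tris-HCl pH 7.5, 80 mM KCl, 4 mM MgCl2, BSA, DTT, yeast tRNA, Tween-20. Green signal was normalised to red-channel RNA signal and control-cluster median Fmax. Apparent Kd is the median of filtered per-cluster binding-curve fits.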

The mark [1] stands for this setting: designed as: OFF switch for tryptophan, no ligand.
Where [2] appears, read: ligand present: tryptophan, designed as: OFF switch for tryptophan.

For “AGAUUCGACACGGCCGCCACUCGAGACGGAUUUCCGAGUGUCGAACAUGAGGAUCACCCAUGUCCGAGGACCGGGUGUUGAGUCU”, the “apparent Kd” value by setting is: under setting [1], 0.0322 µM; under setting [2], 0.401 µM.
On to “AUACAUGAGGAUCACCCAUGUCCUCGUGAUCGAGGACCGGUACGGCCGCCACUCGGUCCUCGCGAGGUGGAGUCAAAGACUCCAA”, for which the “apparent Kd” value runs as follows: (designed as: ON switch for tryptophan, no ligand) 0.128 µM; (ligand present: tryptophan, designed as: ON switch for tryptophan) 0.0871 µM.
Turning to “UAACAUGAGGAUCACCCAUGUAUACUUAGUCGAGGACCGGUACGGCCGCCACUCGUACUUCAAGAUUUGGCGGAAAAUGUAUGUA”, the “apparent Kd” value worked out at 0.0125 µM under setting [1] and 0.0151 µM under setting [2].
With “AGAUUCGACACGGCCGCCACUCGUGGAGGAUUUCCGAGUGUCGAACAUGAGGAUCACCCAUGUACGAGGACCGGGUGUUGAGUCU”, the “apparent Kd” value is, setting by setting: under setting [1], 0.0284 µM; under setting [2], 0.234 µM.
On to “GGUAUGUAUUCGGAAACGAAUGCAUACCAACGAGGACCGGUACGGCCGCCACUCGGCGGCGAUCAACAUGAGGAUCACCCAUGUA”, for which the “apparent Kd” value stood at 0.0404 µM under setting [1] and 0.031 µM under setting [2].

These data come from the EternaBench riboswitch data.
